Each block holds one molecule with its values, some of them ahead of it.
Key:
[1] = system: Homo sapiens; assay: Toxicity in chronic hepatitis B virus infected patient assessed as serum ALT level at 240 mg, po qd for 4 weeks by LC-MS analysis; assay type: organism-based; details: in vivo, 672 h
[2] = system: Hepatitis B virus; assay: Antiviral activity against hepatitis B virus infected in human assessed as log reduction in viral titer per ml of serum at 240 mg, po qd for 4 weeks; assay type: functional
[3] = system: Homo sapiens; assay: Toxicity in chronic hepatitis B virus infected patient assessed as serum ALT level at 60 mg, po qd for 4 weeks by LC-MS analysis; assay type: organism-based; details: in vivo, 672 h
[4] = system: Homo sapiens; assay: Toxicity in chronic hepatitis B virus infected patient assessed as serum ALT level at 120 mg, po qd for 4 weeks by LC-MS analysis; assay type: organism-based; details: in vivo, 672 h
[5] = system: Hepatitis B virus; assay: Antiviral activity against hepatitis B virus infected in human assessed as log reduction in viral titer per ml of serum at 30 mg, po qd for 4 weeks; assay type: functional
[6] = system: Homo sapiens; assay: Toxicity in chronic hepatitis B virus infected patient assessed as serum ALT level at 30 mg, po qd for 4 weeks by LC-MS analysis; assay type: organism-based; details: in vivo, 672 h
[7] = system: Homo sapiens; assay: AUC (0 to 24 hrs) in chronic hepatitis B virus infected patient assessed as (1-((2-amino-6-hydroxy-9H-purin-9-yl)methyl)cyclopropoxy)me at 240 mg, po qd for 4 weeks by LC-MS analysis; assay type: ADME, organism-based, Plasma; parameters: time < 24 hr, dose 240 mg, route oral; details: in vivo
Outline: (§1)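 CHB patients (HBsAg/HBeAg positive), six per cohort, oral once daily for 4 weeks. Plasma sampled at steady state (weeks 2–4), predose and at 0.5, 1, 2, 3, 4, 6, 8 and 24 h postdose. Analysis by validated LC-MS/MS after protein-precipitation extraction with a stable-isotope internal standard; LLOQ 10 ng/ml for LB80317. Noncompartmental analysis gives Cmax, AUC0-24 and terminal t1/2.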

[8] = system: Homo sapiens; assay: Cmax in chronic hepatitis B virus infected patient assessed as (1-((2-amino-6-hydroxy-9H-purin-9-yl)methyl)cyclopropoxy)me at 120 mg, po qd for 4 weeks by LC-MS analysis; assay type: ADME, organism-based; parameters: dose 120 mg, route oral; details: in vivo, 672 h; outline: as §1
[9] = system: Liver; assay: Tmax in CD-1 mouse liver assessed as (1-((2-amino-6-hydroxy-9H-purin-9-yl)methyl)cyclopropoxy)me at 30 mg/kg, po administered as single dose by LC-MS analysis; assay type: ADME, organism-based; parameters: dose 30 mg/kg, route oral; details: in vivo
Outline: (§2)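 Male CD-1 mice received 30 mg/kg orally in 100% PEG 400. Plasma and snap-frozen liver were taken from 3 mice per time point at 1, 2, 4, 6, 10, 24 and 36 h. Samples were extracted with perchloric acid and neutralized with ammonium bicarbonate. Free LB80331/LB80317 was measured directly by LC-MS/MS; total, including di- and triphosphates, was measured after calf intestinal phosphatase treatment.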

[10] = system: Liver; assay: Tmax in CD-1 mouse liver assessed as di- and triphosphates of (1-((2-amino-6-hydroxy-9H-purin-9-yl)methyl)cyclopropoxy)me at 30 mg/kg, po administered as single dose by LC-MS analysis; assay type: ADME, organism-based; parameters: dose 30 mg/kg, route oral; details: in vivo; outline: as §2
[11] = system: Liver; assay: Cmax in CD-1 mouse liver assessed as (1-((2-amino-6-hydroxy-9H-purin-9-yl)methyl)cyclopropoxy)me at 30 mg/kg, po administered as single dose by LC-MS analysis; assay type: ADME, organism-based; parameters: dose 30 mg/kg, route oral; details: in vivo
Outline: (§3)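 Male CD-1 mice given a single oral dose in 100% PEG 400. Samples extracted with perchloric acid and neutralized with ammonium bicarbonate. One aliquot assayed for the free analyte; the other treated with calf intestinal phosphatase to give the total including di-/triphosphates. Analysis by LC-MS/MS.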

[12] = system: Liver; assay: AUC (0 to infinity) in CD-1 mouse liver assessed as (1-((2-amino-6-hydroxy-9H-purin-9-yl)methyl)cyclopropoxy)me at 30 mg/kg, po administered as single dose by LC-MS analysis; assay type: ADME, organism-based; parameters: time infinity, dose 30 mg/kg, route oral; details: in vivo; outline: as §3
[13] = system: Liver; assay: AUC (0 to 36 hrs) in CD-1 mouse liver assessed as di- and triphosphates of (1-((2-amino-6-hydroxy-9H-purin-9-yl)methyl)cyclopropoxy)me at 30 mg/kg, po administered as single dose by LC-MS analysis; assay type: ADME, organism-based; parameters: time < 36 hr, dose 30 mg/kg, route oral; details: in vivo; outline: as §3
[14] = system: Homo sapiens; assay: Half life in chronic hepatitis B virus infected patient assessed as (1-((2-amino-6-hydroxy-9H-purin-9-yl)methyl)cyclopropoxy)me at 30 mg, po qd for 4 weeks by LC-MS analysis; assay type: ADME, organism-based; details: in vivo, 672 h; outline: as §1
[15] = system: Liver; assay: Half life in CD-1 mouse liver assessed as (1-((2-amino-6-hydroxy-9H-purin-9-yl)methyl)cyclopropoxy)me at 30 mg/kg, po administered as single dose by LC-MS analysis; assay type: ADME, organism-based; parameters: dose 30 mg/kg, route oral; details: in vivo; outline: as §3
[16] = system: Plasma; assay: AUC (0 to 36 hrs) in CD-1 mouse plasma assessed as (1-((2-amino-6-hydroxy-9H-purin-9-yl)methyl)cyclopropoxy)me at 30 mg/kg, po administered as single dose by LC-MS analysis; assay type: ADME, organism-based; parameters: time < 36 hr, dose 30 mg/kg, route oral; details: in vivo; outline: as §3
[17] = system: Liver; assay: Cmax in CD-1 mouse liver assessed as di- and triphosphates of (1-((2-amino-6-hydroxy-9H-purin-9-yl)methyl)cyclopropoxy)me at 30 mg/kg, po administered as single dose by LC-MS analysis; assay type: ADME, organism-based; parameters: dose 30 mg/kg, route oral; details: in vivo; outline: as §3
[18] = system: Plasma; assay: Half life in CD-1 mouse plasma assessed as (1-((2-amino-6-hydroxy-9H-purin-9-yl)methyl)cyclopropoxy)me at 30 mg/kg, po administered as single dose by LC-MS analysis; assay type: ADME, organism-based; parameters: dose 30 mg/kg, route oral; details: in vivo; outline: as §3
[19] = system: Liver; assay: AUC (0 to 36 hrs) in CD-1 mouse liver assessed as (1-((2-amino-6-hydroxy-9H-purin-9-yl)methyl)cyclopropoxy)me at 30 mg/kg, po administered as single dose by LC-MS analysis; assay type: ADME, organism-based; parameters: time < 36 hr, dose 30 mg/kg, route oral; details: in vivo; outline: as §3
[20] = system: Homo sapiens; assay: Half life in chronic hepatitis B virus infected patient assessed as (1-((2-amino-6-hydroxy-9H-purin-9-yl)methyl)cyclopropoxy)me at 240 mg, po qd for 4 weeks by LC-MS analysis; assay type: ADME, organism-based; details: in vivo, 672 h; outline: as §1
[21] = system: Plasma; assay: Tmax in CD-1 mouse plasma assessed as (1-((2-amino-6-hydroxy-9H-purin-9-yl)methyl)cyclopropoxy)me at 30 mg/kg, po administered as single dose by LC-MS analysis; assay type: ADME, organism-based; parameters: dose 30 mg/kg, route oral; details: in vivo; outline: as §2
[22] = system: Plasma; assay: Cmax in CD-1 mouse plasma assessed as (1-((2-amino-6-hydroxy-9H-purin-9-yl)methyl)cyclopropoxy)me at 30 mg/kg, po administered as single dose by LC-MS analysis; assay type: ADME, organism-based; parameters: dose 30 mg/kg, route oral; details: in vivo; outline: as §3
[23] = system: Homo sapiens; assay: Tmax in chronic hepatitis B virus infected patient assessed as (1-((2-amino-6-hydroxy-9H-purin-9-yl)methyl)cyclopropoxy)me at 60 mg, po qd for 4 weeks by LC-MS analysis; assay type: ADME, organism-based; details: in vivo, 672 h
Outline: (§4)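 Daily oral LB80380 was given to CHB patients over 4 weeks. Blood was drawn on day 1 and at steady state (weeks 2–4), predose and 0.5–24 h postdose. Plasma LB80331 (LLOQ 5 ng/ml) and LB80317 (LLOQ 10 ng/ml) were measured by LC-MS/MS after protein-precipitation extraction. Tmax was taken by noncompartmental analysis.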

[24] = system: Liver; assay: Half life in CD-1 mouse liver assessed as di- and triphosphates of (1-((2-amino-6-hydroxy-9H-purin-9-yl)methyl)cyclopropoxy)me at 30 mg/kg, po administered as single dose by LC-MS analysis; assay type: ADME, organism-based; parameters: dose 30 mg/kg, route oral; details: in vivo; outline: as §3
[25] = system: Plasma; assay: AUC (0 to infinity) in CD-1 mouse plasma assessed as (1-((2-amino-6-hydroxy-9H-purin-9-yl)methyl)cyclopropoxy)me at 30 mg/kg, po administered as single dose by LC-MS analysis; assay type: ADME, organism-based; parameters: time infinity, dose 30 mg/kg, route oral; details: in vivo; outline: as §3
[26] = system: Homo sapiens; assay: Half life in chronic hepatitis B virus infected patient assessed as (1-((2-amino-6-hydroxy-9H-purin-9-yl)methyl)cyclopropoxy)me at 120 mg, po qd for 4 weeks by LC-MS analysis; assay type: ADME, organism-based; details: in vivo, 672 h; outline: as §1
[27] = system: Homo sapiens; assay: AUC (0 to 24 hrs) in chronic hepatitis B virus infected patient assessed as (1-((2-amino-6-hydroxy-9H-purin-9-yl)methyl)cyclopropoxy)me at 120 mg, po qd for 4 weeks by LC-MS analysis; assay type: ADME, organism-based, Plasma; parameters: dose 120 mg, time < 24 hr, route oral; details: in vivo; outline: as §1
[28] = system: Homo sapiens; assay: Half life in chronic hepatitis B virus infected patient assessed as (1-((2-amino-6-hydroxy-9H-purin-9-yl)methyl)cyclopropoxy)me at 60 mg, po qd for 4 weeks by LC-MS analysis; assay type: ADME, organism-based; details: in vivo, 672 h; outline: as §1
[29] = system: Homo sapiens; assay: Cmax in chronic hepatitis B virus infected patient assessed as (1-((2-amino-6-hydroxy-9H-purin-9-yl)methyl)cyclopropoxy)me at 60 mg, po qd for 4 weeks by LC-MS analysis; assay type: ADME, organism-based; parameters: dose 60 mg, route oral; details: in vivo, 672 h; outline: as §1
[30] = system: Homo sapiens; assay: Tmax in chronic hepatitis B virus infected patient assessed as (1-((2-amino-6-hydroxy-9H-purin-9-yl)methyl)cyclopropoxy)me at 30 mg, po qd for 4 weeks by LC-MS analysis; assay type: ADME, organism-based; details: in vivo, 672 h; outline: as §4
[31] = system: Homo sapiens; assay: Tmax in chronic hepatitis B virus infected patient assessed as (1-((2-amino-6-hydroxy-9H-purin-9-yl)methyl)cyclopropoxy)me at 120 mg, po qd for 4 weeks by LC-MS analysis; assay type: ADME, organism-based; details: in vivo, 672 h; outline: as §4
[32] = system: Homo sapiens; assay: Cmax in chronic hepatitis B virus infected patient assessed as (1-((2-amino-6-hydroxy-9H-purin-9-yl)methyl)cyclopropoxy)me at 240 mg, po qd for 4 weeks by LC-MS analysis; assay type: ADME, organism-based; parameters: dose 240 mg, route oral; details: in vivo, 672 h; outline: as §1
[33] = system: Homo sapiens; assay: Tmax in chronic hepatitis B virus infected patient assessed as (1-((2-amino-6-hydroxy-9H-purin-9-yl)methyl)cyclopropoxy)me at 240 mg, po qd for 4 weeks by LC-MS analysis; assay type: ADME, organism-based; details: in vivo, 672 h; outline: as §4
[34] = system: Liver; assay: AUC (0 to infinity) in CD-1 mouse liver assessed as di- and triphosphates of (1-((2-amino-6-hydroxy-9H-purin-9-yl)methyl)cyclopropoxy)me at 30 mg/kg, po administered as single dose by LC-MS analysis; assay type: ADME, organism-based; parameters: time infinity, dose 30 mg/kg, route oral; details: in vivo; outline: as §3
[35] = system: Homo sapiens; assay: AUC (0 to 24 hrs) in chronic hepatitis B virus infected patient assessed as (1-((2-amino-6-hydroxy-9H-purin-9-yl)methyl)cyclopropoxy)me at 30 mg, po qd for 4 weeks by LC-MS analysis; assay type: ADME, organism-based, Plasma; parameters: time < 24 hr, dose 30 mg, route oral; details: in vivo; outline: as §1
[36] = system: Homo sapiens; assay: Cmax in chronic hepatitis B virus infected patient assessed as (1-((2-amino-6-hydroxy-9H-purin-9-yl)methyl)cyclopropoxy)me at 30 mg, po qd for 4 weeks by LC-MS analysis; assay type: ADME, organism-based; parameters: dose 30 mg, route oral; details: in vivo, 672 h; outline: as §1
[37] = system: Homo sapiens; assay: AUC (0 to 24 hrs) in chronic hepatitis B virus infected patient assessed as (1-((2-amino-6-hydroxy-9H-purin-9-yl)methyl)cyclopropoxy)me at 60 mg, po qd for 4 weeks by LC-MS analysis; assay type: ADME, organism-based, Plasma; parameters: time < 24 hr, dose 60 mg, route oral; details: in vivo; outline: as §1

Compound: CC(C)(C)C(=O)OCOP(=O)(COC1(Cn2cnc3cnc(N)nc32)CC1)OCOC(=O)C(C)(C)C [LB80380]
Activity [1]: 27 U/L | FC [2]: 3.8 | Activity [3]: 68.7 U/L | Activity [4]: 34.5 U/L | FC [5]: 3.02 | Activity [6]: 79.5 U/L

AUC [7]: 1449 ng·h/mL | Cmax [8]: 49 ng/mL | Tmax [9]: 1 h | Tmax [10]: 1 h | Cmax [11]: 243 µM | AUC [12]: 3353 µM·h | AUC [13]: 1883 µM·h | t1/2 [14]: 53 h | t1/2 [15]: 9.9 h | AUC [16]: 6 µM·h | Cmax [17]: 107 µM | t1/2 [18]: 8.6 h | AUC [19]: 3069 µM·h | t1/2 [20]: 45 h | Tmax [21]: 4 h | Cmax [22]: 0.6 µM | Tmax [23]: 8 h | t1/2 [24]: 8.3 h | AUC [25]: 6 µM·h | t1/2 [26]: 51 h | AUC [27]: 1017 ng·h/mL | t1/2 [28]: 62 h | Cmax [29]: 21 ng/mL | Tmax [30]: 6 h | Tmax [31]: 3 h | Cmax [32]: 75 ng/mL | Tmax [33]: 4.5 h | AUC [34]: 2152 µM·h | AUC [35]: 285 ng·h/mL | Cmax [36]: 12 ng/mL | AUC [37]: 433 ng·h/mL
Compound: Nc1nc(O)c2ncn(CC3(OCP(=O)(O)O)CC3)c2n1 [LB80317]
